Data taken from article PMC7880896 (European journal of medicinal chemistry, 2020).
Read-outs that look alike come from different tables or passages of the source.

What was measured:
[1] = system: HEK293 cells; assay: MTT cytotoxicity assay on HEK293 healthy cell line; format: cell-based, human
How it was run: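 HEK293 cells were seeded 24 h before treatment. Compound was dissolved in DMSO (<1%) and diluted in DMEM, tested up to 100 μM. After 24 and 48 h exposure, wells were washed with D-PBS, and MTT from a 5 mg/mL stock was added for 4 h. Formazan was solubilised in DMSO and absorbance read at 540 nm. At least three independent experiments; IC50 given as mean ± SD.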

[2] = target: human adenosine A2A receptor (Homo sapiens, UniProt P29274); assay: Adenosine A2A receptor radioligand binding; conditions: read-out: Inhibition of A2A receptor radioligand binding
How it was run: (§1)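 Membranes came from CHO cells expressing recombinant human A1 and HEK293 cells expressing human A2A. Cells were homogenised, centrifuged at 4°C and stored in buffer with 3 U/mL adenosine deaminase. Test compound (1 μM) was incubated with A1 membranes (40 μg) plus 2 nM [3H]DPCPX, or A2A membranes (20 μg) plus 15 nM [3H]ZM241385. Incubation was 60 min, 25°C, in 50 mM Tris-HCl pH 7.4 with 10 mM MgCl2. Bound ligand was GF/B-filtered and scintillation-counted.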

[3] = system: U87MG cells; assay: MTT antiproliferative assay on U87MG glioblastoma cells; format: cell-based, human; conditions: for viability at 10 µM: Homo sapiens, U-87 MG, read-out: % Viability U87MG, 10 μM, ± SD
[4] = system: MCF7 cells; assay: MTT antiproliferative assay on MCF7 cells; format: cell-based, human; conditions: read-out: IC50 MCF7, mean ± SD
How it was run: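 MCF7 cells were kept in DMEM/F-12 with 10% FBS, penicillin/streptomycin and L-glutamine, passaged every 3 days, and seeded 24 h before treatment. Compound was dissolved in DMSO (<1%) and diluted in DMEM. After 24 and 48 h exposure, cells were washed with D-PBS and given MTT from a 5 mg/mL stock for 4 h. Formazan was dissolved in DMSO and read at 540 nm. At least three independent experiments; mean ± SD.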

[5] = system: U87MG cell line; conditions: read-out: IC50 on U87MG cell line; cited from earlier work
[6] = target: T1, human adenosine A1 receptor (Homo sapiens, UniProt P30542); assay: Adenosine A1 receptor radioligand binding; conditions: read-out: Inhibition of A1 receptor radioligand binding
T1 sequence (P30542 1-326): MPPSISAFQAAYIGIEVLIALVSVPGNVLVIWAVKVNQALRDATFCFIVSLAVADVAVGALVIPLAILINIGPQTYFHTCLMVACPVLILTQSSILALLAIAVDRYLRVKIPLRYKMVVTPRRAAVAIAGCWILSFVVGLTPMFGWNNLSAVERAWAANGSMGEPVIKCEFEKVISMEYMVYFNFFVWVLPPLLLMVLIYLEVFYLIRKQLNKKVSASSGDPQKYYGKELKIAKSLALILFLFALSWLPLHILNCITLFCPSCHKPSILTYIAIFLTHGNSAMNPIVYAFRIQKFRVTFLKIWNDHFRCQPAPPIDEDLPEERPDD
How it was run: as §1

[7] = Homo sapiens, HEK293, read-out: IC50 HEK293

Sequence of human adenosine A2A receptor (P29274 whole entry): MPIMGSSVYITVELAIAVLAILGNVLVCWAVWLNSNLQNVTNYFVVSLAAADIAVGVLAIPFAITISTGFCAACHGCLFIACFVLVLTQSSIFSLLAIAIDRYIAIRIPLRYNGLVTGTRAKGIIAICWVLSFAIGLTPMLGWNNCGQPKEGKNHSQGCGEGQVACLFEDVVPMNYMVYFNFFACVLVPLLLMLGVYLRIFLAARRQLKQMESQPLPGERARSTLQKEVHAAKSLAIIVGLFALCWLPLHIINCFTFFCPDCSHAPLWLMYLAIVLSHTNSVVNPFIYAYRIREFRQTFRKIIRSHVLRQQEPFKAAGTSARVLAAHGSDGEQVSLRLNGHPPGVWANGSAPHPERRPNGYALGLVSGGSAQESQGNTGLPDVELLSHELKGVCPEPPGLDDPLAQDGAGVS

Row | SMILES | IC50 [1, 7] [µM] | further results
1 | Cc1nc(-c2ccc(Cl)cc2)sc1C(=O)CSc1nc(N)c(C#N)c(-c2ccccc2)n1 [Compound 5g, 4-amino-2-((2-(2-(4-chlorophenyl)-4-methylthiazol-5-yl)-2-oxoethyl)thio)-6-phenylpyrimidine-5-carbonitrile] | > 100 | 
2 | COc1ccc(-c2nc(C)c(C(=O)CSc3nc(N)c(C#N)c(-c4ccc(OC)cc4)n3)s2)cc1 [Compound 5e, 4-amino-6-(4-methoxyphenyl)-2-((2-(2-(4-methoxyphenyl)-4-methylthiazol-5-yl)-2-oxoethyl)thio)pyrimidine-5-carbonitrile] | > 100 | inhibition at 1 µM [2]: -18%; cytotoxic effect on HEK293 (in words) ([1]; healthy cell line): no cytotoxic effect even at high concentrations
3 | Cc1nc(-c2ccc(Cl)cc2)sc1C(=O)CSc1nc(-c2ccccc2)c(C#N)c(=O)[nH]1 [Compound 4q, 2-((2-(2-(4-chlorophenyl)-4-methylthiazol-5-yl)-2-oxoethyl)thio)-6-oxo-4-phenyl-1,6-dihydropyrimidine-5-carbonitrile] | > 100 | 
4 | COc1ccc(-c2nc(C)c(C(=O)CSc3nc(-c4ccc5c(c4)OCO5)c(C#N)c(=O)[nH]3)s2)cc1 [Compound 4p, 4-(benzo[d][1,3]dioxol-5-yl)-2-((2-(2-(4-methoxyphenyl)-4-methylthiazol-5-yl)-2-oxoethyl)thio)-6-oxo-1,6-dihydropyrimidine-5-carbonitrile] | > 100 | 
5 | COc1ccc(-c2nc(SCC(=O)c3sc(-c4ccccc4)nc3C)[nH]c(=O)c2C#N)cc1OC [Compound 4d, 4-(3,4-dimethoxyphenyl)-2-((2-(4-methyl-2-phenylthiazol-5-yl)-2-oxoethyl)thio)-6-oxo-1,6-dihydropyrimidine-5-carbonitrile] |  | viability at 10 µM [3]: < 70%
6 | COc1ccc(-c2nc(C)c(C(=O)CSc3nc(-c4cccc(Cl)c4)c(C#N)c(=O)[nH]3)s2)cc1 [Compound 4m, 4-(3-chlorophenyl)-2-((2-(2-(4-methoxyphenyl)-4-methylthiazol-5-yl)-2-oxoethyl)thio)-6-oxo-1,6-dihydropyrimidine-5-carbonitrile] | > 100 | 
7 | COc1ccc(-c2nc(C)c(C(=O)CSc3nc(N)c(C#N)c(-c4ccccc4)n3)s2)cc1 [Compound 5d, 4-amino-2-((2-(2-(4-methoxyphenyl)-4-methylthiazol-5-yl)-2-oxoethyl)thio)-6-phenylpyrimidine-5-carbonitrile] | > 100 | 
8 | COc1ccc(-c2nc(C)c(C(=O)CSc3nc(-c4ccc(OC)cc4)c(C#N)c(=O)[nH]3)s2)cc1 [Compound 4k, 4-(4-methoxyphenyl)-2-((2-(2-(4-methoxyphenyl)-4-methylthiazol-5-yl)-2-oxoethyl)thio)-6-oxo-1,6-dihydropyrimidine-5-carbonitrile] | > 100 | 
9 | Cc1nc(-c2ccccc2)sc1C(=O)CSc1nc(-c2ccc3c(c2)OCO3)c(C#N)c(=O)[nH]1 [Compound 4h, 4-(benzo[d][1,3]dioxol-5-yl)-2-((2-(4-methyl-2-phenylthiazol-5-yl)-2-oxoethyl)thio)-6-oxo-1,6-dihydropyrimidine-5-carbonitrile] | > 100 | 
10 | N.N.[Cl][Pt][Cl] [cisplatin, reference compound] |  | IC50 ([3]; read-out: IC50 U87MG, MTT, mean ± SD): 1.67 ± 0.04 µM; IC50 ([1]; read-out: IC50 HEK293, MTT, mean ± SD, ND = viability higher than 50% at 100 μM): 8.44 ± 0.86 µM; IC50 [4]: 2.51 ± 0.29 µM
11 | Cc1nc(-c2ccccc2)sc1C(=O)CSc1nc(-c2ccc(Cl)cc2)c(C#N)c(=O)[nH]1 [Compound 4f, 4-(4-chlorophenyl)-2-((2-(4-methyl-2-phenylthiazol-5-yl)-2-oxoethyl)thio)-6-oxo-1,6-dihydropyrimidine-5-carbonitrile] | > 100 | 
12 | Cc1nc(-c2ccccc2)sc1C(=O)CSc1nc(-c2cccc(Cl)c2)c(C#N)c(=O)[nH]1 [Compound 4e, 4-(3-chlorophenyl)-2-((2-(4-methyl-2-phenylthiazol-5-yl)-2-oxoethyl)thio)-6-oxo-1,6-dihydropyrimidine-5-carbonitrile] | > 100 | 
13 | COc1ccc(-c2nc(SCC(=O)c3sc(-c4ccc(Cl)cc4)nc3C)[nH]c(=O)c2C#N)cc1OC [Compound 4t, 2-((2-(2-(4-chlorophenyl)-4-methylthiazol-5-yl)-2-oxoethyl)thio)-4-(3,4-dimethoxyphenyl)-6-oxo-1,6-dihydropyrimidine-5-carbonitrile] | > 100 | 
14 | Cn1nnc2c(C(N)=O)ncn2c1=O [temozolomide] |  | IC50 [5]: 130 to 171 µM
15 | COc1ccc(-c2nc(SCC(=O)c3sc(-c4ccccc4)nc3C)nc(N)c2C#N)cc1 [Compound 5b, 4-amino-6-(4-methoxyphenyl)-2-((2-(4-methyl-2-phenylthiazol-5-yl)-2-oxoethyl)thio)pyrimidine-5-carbonitrile] | > 100 | 
16 | Cc1nc(-c2ccccc2)sc1C(=O)CSc1nc(N)c(C#N)c(-c2ccc(Cl)cc2)n1 [Compound 5c, 4-amino-6-(4-chlorophenyl)-2-((2-(4-methyl-2-phenylthiazol-5-yl)-2-oxoethyl)thio)pyrimidine-5-carbonitrile] | > 100 | inhibition at 1 µM [6]: -23%
17 | COc1ccc(-c2nc(SCC(=O)c3sc(-c4ccc(Cl)cc4)nc3C)[nH]c(=O)c2C#N)cc1 [Compound 4s, 2-((2-(2-(4-chlorophenyl)-4-methylthiazol-5-yl)-2-oxoethyl)thio)-4-(4-methoxyphenyl)-6-oxo-1,6-dihydropyrimidine-5-carbonitrile] | > 100 | 
18 | COc1ccc(-c2nc(C)c(C(=O)CSc3nc(-c4ccccc4)c(C#N)c(=O)[nH]3)s2)cc1 [Compound 4i, 2-((2-(2-(4-methoxyphenyl)-4-methylthiazol-5-yl)-2-oxoethyl)thio)-6-oxo-4-phenyl-1,6-dihydropyrimidine-5-carbonitrile] | > 100 | 
19 | COc1ccc(-c2nc(SCC(=O)c3sc(-c4ccc(Cl)cc4)nc3C)nc(N)c2C#N)cc1 [Compound 5h, 4-amino-2-((2-(2-(4-chlorophenyl)-4-methylthiazol-5-yl)-2-oxoethyl)thio)-6-(4-methoxyphenyl)pyrimidine-5-carbonitrile] | > 100 | inhibition at 1 µM [2]: -22%
20 | COc1ccc(-c2nc(C)c(C(=O)CSc3nc(-c4cccc(OC)c4)c(C#N)c(=O)[nH]3)s2)cc1 [Compound 4j, 4-(3-methoxyphenyl)-2-((2-(2-(4-methoxyphenyl)-4-methylthiazol-5-yl)-2-oxoethyl)thio)-6-oxo-1,6-dihydropyrimidine-5-carbonitrile] |  | viability at 10 µM [3]: < 70%
21 | COc1ccc(-c2nc(C)c(C(=O)CSc3nc(-c4ccc(OC)c(OC)c4)c(C#N)c(=O)[nH]3)s2)cc1 [Compound 4l, 4-(3,4-dimethoxyphenyl)-2-((2-(2-(4-methoxyphenyl)-4-methylthiazol-5-yl)-2-oxoethyl)thio)-6-oxo-1,6-dihydropyrimidine-5-carbonitrile] |  | viability at 10 µM [3]: < 70%
